Tested on: HEK-293T
Assay: Multiplex assay against HEK293T
Assay type: toxicity, cell-based
Details: human
How it was run: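 Cells stained live at seeding with Hoechst33342, BioTracker Green Microtubule Cytoskeleton Dye, MitoTracker Red and Annexin V Alexa Fluor 680 were imaged on a CQ1 microscope at 37°C and 5% CO2 after compound addition. Their classification by CellPathfinder machine-learning gating ran from Hoechst high-intensity objects versus normal cells, to healthy, pyknosed or fragmented nuclei among normal cells, to mitotic or apoptotic among pyknosed cells. Tubulin, mitochondrial-mass and membrane-permeability phenotypes are per cents of healthy-nucleus cells.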

[1] = 12 h, 1 µM, compound concentration 1 uM, replicate 1
[2] = 12 h, 1 µM, compound concentration 1 uM, replicate 2
[3] = 12 h, 10 µM, compound concentration 10 uM, replicate 1
[4] = 12 h, 10 µM, compound concentration 10 uM, replicate 2
[5] = 24 h, 1 µM, compound concentration 1 uM, replicate 1
[6] = 24 h, 1 µM, compound concentration 1 uM, replicate 2
[7] = 24 h, 10 µM, compound concentration 10 uM, replicate 1
[8] = 24 h, 10 µM, compound concentration 10 uM, replicate 2
[9] = 48 h, 1 µM, compound concentration 1 uM, replicate 1
[10] = 48 h, 1 µM, compound concentration 1 uM, replicate 2
[11] = 48 h, 10 µM, compound concentration 10 uM, replicate 1
[12] = 48 h, 10 µM, compound concentration 10 uM, replicate 2

SMILES: Cc1cccc(NC(=O)CN2CCC(c3ccccn3)CC2)c1.Cl.Cl
- Population Apoptotic (%) [1]: 34%
- Population Fragmented Nuclei (%) [1]: 7%
- Population Healthy Nuclei (%) [1]: 76%
- Population Hoechst High Intensity Objects (%) [1]: 5%
- Population Membrane Permeable-Phenotype (%) [1]: 0%
- Population Mitochondria Different-Phenotype (%) [1]: 54%
- Population Mitotic Cells (%) [1]: 65%
- Population Normal (%) [1]: 94%
- Population Pyknosed Nuclei (%) [1]: 15%
- Population Tubulin-Different-Phenotype (%) [1]: 33%
- Total Cell Count [1]: 348
- Population Apoptotic (%) [2]: 46%
- Population Fragmented Nuclei (%) [2]: 5%
- Population Healthy Nuclei (%) [2]: 82%
- Population Hoechst High Intensity Objects (%) [2]: 3%
- Population Mitotic Cells (%) [2]: 53%
- Population Normal (%) [2]: 96%
- Population Pyknosed Nuclei (%) [2]: 11%
- Population Tubulin-Different-Phenotype (%) [2]: 22%
- Total Cell Count [2]: 277
- Population Apoptotic (%) [3]: 61%
- Population Fragmented Nuclei (%) [3]: 6%
- Population Healthy Nuclei (%) [3]: 71%
- Population Hoechst High Intensity Objects (%) [3]: 9%
- Population Membrane Permeable-Phenotype (%) [3]: 0%
- Population Mitochondria Different-Phenotype (%) [3]: 63%
- Population Mitotic Cells (%) [3]: 38%
- Population Normal (%) [3]: 90%
- Population Pyknosed Nuclei (%) [3]: 21%
- Population Tubulin-Different-Phenotype (%) [3]: 50%
- Total Cell Count [3]: 291
- Population Apoptotic (%) [4]: 43%
- Population Fragmented Nuclei (%) [4]: 10%
- Population Healthy Nuclei (%) [4]: 70%
- Population Hoechst High Intensity Objects (%) [4]: 14%
- Population Mitochondria Different-Phenotype (%) [4]: 79%
- Population Mitotic Cells (%) [4]: 56%
- Population Normal (%) [4]: 85%
- Population Pyknosed Nuclei (%) [4]: 18%
- Population Tubulin-Different-Phenotype (%) [4]: 35%
- Total Cell Count [4]: 273
- Population Apoptotic (%) [5]: 32%
- Population Fragmented Nuclei (%) [5]: 8%
- Population Healthy Nuclei (%) [5]: 81%
- Population Hoechst High Intensity Objects (%) [5]: 3%
- Population Membrane Permeable-Phenotype (%) [5]: 0%
- Population Mitochondria Different-Phenotype (%) [5]: 30%
- Population Mitotic Cells (%) [5]: 67%
- Population Normal (%) [5]: 96%
- Population Pyknosed Nuclei (%) [5]: 9%
- Population Tubulin-Different-Phenotype (%) [5]: 22%
- Total Cell Count [5]: 451
- Population Apoptotic (%) [6]: 45%
- Population Fragmented Nuclei (%) [6]: 10%
- Population Healthy Nuclei (%) [6]: 79%
- Population Hoechst High Intensity Objects (%) [6]: 4%
- Population Mitochondria Different-Phenotype (%) [6]: 44%
- Population Mitotic Cells (%) [6]: 54%
- Population Normal (%) [6]: 95%
- Population Pyknosed Nuclei (%) [6]: 10%
- Population Tubulin-Different-Phenotype (%) [6]: 18%
- Total Cell Count [6]: 339
- Population Apoptotic (%) [7]: 59%
- Population Fragmented Nuclei (%) [7]: 8%
- Population Healthy Nuclei (%) [7]: 74%
- Population Hoechst High Intensity Objects (%) [7]: 7%
- Population Membrane Permeable-Phenotype (%) [7]: 0%
- Population Mitochondria Different-Phenotype (%) [7]: 60%
- Population Mitotic Cells (%) [7]: 40%
- Population Normal (%) [7]: 92%
- Population Pyknosed Nuclei (%) [7]: 17%
- Population Tubulin-Different-Phenotype (%) [7]: 38%
- Total Cell Count [7]: 350
- Population Apoptotic (%) [8]: 50%
- Population Fragmented Nuclei (%) [8]: 11%
- Population Healthy Nuclei (%) [8]: 75%
- Population Mitochondria Different-Phenotype (%) [8]: 64%
- Population Mitotic Cells (%) [8]: 50%
- Population Pyknosed Nuclei (%) [8]: 13%
- Population Tubulin-Different-Phenotype (%) [8]: 26%
- Total Cell Count [8]: 348
- Population Apoptotic (%) [9]: 30%
- Population Fragmented Nuclei (%) [9]: 13%
- Population Healthy Nuclei (%) [9]: 76%
- Population Hoechst High Intensity Objects (%) [9]: 2%
- Population Membrane Permeable-Phenotype (%) [9]: 0%
- Population Mitochondria Different-Phenotype (%) [9]: 25%
- Population Mitotic Cells (%) [9]: 69%
- Population Normal (%) [9]: 97%
- Population Pyknosed Nuclei (%) [9]: 9%
- Population Tubulin-Different-Phenotype (%) [9]: 21%
- Total Cell Count [9]: 688
- Population Apoptotic (%) [10]: 46%
- Population Fragmented Nuclei (%) [10]: 8%
- Population Healthy Nuclei (%) [10]: 83%
- Population Hoechst High Intensity Objects (%) [10]: 4%
- Population Mitochondria Different-Phenotype (%) [10]: 24%
- Population Mitotic Cells (%) [10]: 53%
- Population Normal (%) [10]: 95%
- Population Pyknosed Nuclei (%) [10]: 8%
- Population Tubulin-Different-Phenotype (%) [10]: 13%
- Total Cell Count [10]: 524
- Population Apoptotic (%) [11]: 46%
- Population Fragmented Nuclei (%) [11]: 13%
- Population Healthy Nuclei (%) [11]: 75%
- Population Hoechst High Intensity Objects (%) [11]: 4%
- Population Membrane Permeable-Phenotype (%) [11]: 0%
- Population Mitochondria Different-Phenotype (%) [11]: 45%
- Population Mitotic Cells (%) [11]: 53%
- Population Normal (%) [11]: 95%
- Population Pyknosed Nuclei (%) [11]: 10%
- Population Tubulin-Different-Phenotype (%) [11]: 26%
- Total Cell Count [11]: 515
- Population Apoptotic (%) [12]: 48%
- Population Fragmented Nuclei (%) [12]: 16%
- Population Healthy Nuclei (%) [12]: 76%
- Population Hoechst High Intensity Objects (%) [12]: 2%
- Population Mitochondria Different-Phenotype (%) [12]: 37%
- Population Mitotic Cells (%) [12]: 51%
- Population Normal (%) [12]: 97%
- Population Pyknosed Nuclei (%) [12]: 7%
- Population Tubulin-Different-Phenotype (%) [12]: 20%
- Total Cell Count [12]: 544

From ChEMBL document CHEMBL5058577, “EUbOPEN Chemogenomics Library 2 (Multiplex)” (2022)
